# Reference: PubChem BioAssay
# Calls of active or inactive are those of the source.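 Rule for the calls, unless noted: active = viability at or below 10% of carrier control in both of two separate runs; inconclusive = viability at or below 10% in only one of the two runs; inactive = the rest.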
# Columns and labels:
# [1] = SK-BR-3 cell growth inhibitors, pilot screen, 24 h, human (AID 572); conditions: SK-BR-3 viability, CellTiter-Glo luminescence, at 10 µM, stronger effect = lower value;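 note: compound exposure lasted between 18 and 24 h rather than exactly 24 h; 100% = carrier-treated control wells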
# [2] = HUVEC growth inhibition – cell-based, human, primary screen (AID 575;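 active = viability at or below 30% in both replicate assays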;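 note: 100% = median of untreated cell wells with 0.1% DMSO on each plate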); conditions: HUVEC proliferation, CellTiter-Glo luminescence, 72 h; at 10 µM; stronger effect = lower value
# Summary of the method: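 Test system: primary human umbilical vein endothelial cells. Quantity: 1250 cells/well. Compound: single 10 µM dose, 0.1% DMSO, from 5x medium stock. Timing: 72 h treatment at 37 °C. Detection: ATP-based CellTiter-Glo luminescent read. Benchmarks: vehicle and MePR control wells. Format: 384-well plates coated with collagen.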
# [3] = growth inhibitors of H69AR lung tumor, primary screen, human, duplicate replicates (AID 580;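 active = viability at or under a set limit in both replicates, limit being median viability minus 3 SD, cut at about 48% in these data, passing the limit was not always enough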;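 note: 100% = mean luminescence of untreated wells and 0% = no signal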); conditions: H69AR lung tumor cells viability, ATP luminescence, 72 h; at 10 µM; stronger effect = lower value
# [4] = reversal of MRP1-mediated doxorubicin resistance, pilot screen, H69AR cells, doxorubicin co-treatment (AID 601;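 active = viability loss from added drug above about 55%, and viability with drug at most 40%, in both replicates, limit read from the data, passing the limit was not always enough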); conditions: CellTiter-Glo, 72 h, at 10 µM; for differential viability (reversal): stronger effect = higher value
# [5] = 384-well plate pilot, post-Golgi transport modulator project, inhibition of yeast transport mutant growth (AID 636; in the data active = inhibition above about 31%); conditions: absorbance 615 nm, about 18 h, stronger effect = higher value
# [6] = growth suppression of yeast trafficking mutant, preliminary HTS, modulators of trafficking downstream of Golgi apparatus project, 1536-format plate, OD 615 nm (AID 637; in the data active = inhibition above about 30%); conditions: yeast transport mutant growth, absorbance 615 nm, 18 h; stronger effect = higher value
# [7] = H69AR cells + 2 uM doxorubicin, measured here: viability with 2 uM doxorubicin, stronger effect = lower value
# [8] = H69AR cells, compound alone cytotoxicity
SMILES,viability [1],viability [2],viability [3],differential viability (reversal) ([4]; H69AR cells + 2 uM doxorubicin),"viability [4, 7]","viability [4, 8]",inhibition [5],inhibition [6]
CC(NC(=O)NC12CC3CC(CC(C3)C1)C2)C1CCCO1 (stereo not drawn),80% (inactive),103% (inactive),103% (inactive),10.1% (inactive),93.4%,103%,-3.7% (inactive),1.27% (inactive)
Cc1nnc2c3ccccc3c(-c3ccccc3)nn12,88% (inactive),100% (inactive),68.1% (inactive),42.8% (inactive),25.3%,68.1%,-6.49% (inactive),3.27% (inactive)
CC(=O)Nc1ccc(S(=O)(=O)CCC#N)cc1,109% (inactive),89.4% (inactive),91.7% (inactive),-6.28% (inactive),98%,91.7%,-1.17% (inactive),5.41% (inactive)
CN(C)C(CNC(=O)Nc1cccc(Cl)c1)c1cccnc1 (stereo not drawn),77% (inactive),96.6% (inactive),90.6% (inactive),8.96% (inactive),81.7%,90.6%,-3.42% (inactive),2.18% (inactive)
O=c1c(O)c(-c2ccc(O)cc2O)oc2cc(O)cc(O)c12,94% (inactive),97.5% (inactive),97.4% (inactive),-2.28% (inactive),99.6%,97.4%,-3.77% (inactive),-1.33% (inactive)
CC(=O)c1ccc(-n2nnnc2SCC(=O)N2CCc3ccccc3C2)cc1,94% (inactive),106% (inactive),88.9% (inactive),-12.1% (inactive),101%,88.9%,-6.3% (inactive),-14.7% (inactive)
COCC(=O)Nc1c(C(=O)Nc2ccccc2OC)oc2ccccc12,78% (inactive),59% (inactive),75.1% (inactive),-7.66% (inactive),82.8%,75.1%,-8.78% (inactive),-2.79% (inactive)
NC(=O)OCC(COC(N)=O)c1ccccc1,132% (inactive),89.3% (inactive),90.7% (inactive),-6.82% (inactive),97.5%,90.7%,-0.13% (inactive),2% (inactive)
COC(=O)c1sccc1NC(=O)c1ccco1,109% (inactive),92.3% (inactive),96.3% (inactive),-5.95% (inactive),102%,96.3%,-6.71% (inactive),7.27% (inactive)
CCOc1nc(-c2ccncc2)nc2ccccc12,100% (inactive),93.7% (inactive),92.6% (inactive),0.47% (inactive),92.1%,92.6%,-7.4% (inactive),9.35% (inactive)
COc1ccccc1N1CCN(CC(O)COc2cccc3ccccc23)CC1 (stereo not drawn),83% (inactive),74.9% (inactive),77.4% (inactive),-13.3% (inactive),90.7%,77.4%,-1.3% (inactive),-1.5% (inactive)
COc1ccc(OC)c(N(CC(=O)Nc2cccnc2)S(=O)(=O)c2ccc(OC)c(OC)c2)c1,112% (inactive),91% (inactive),83.7% (inactive),-2.03% (inactive),85.7%,83.7%,-6.58% (inactive),0.91% (inactive)
O=C(NCc1ccco1)c1ccccc1Nc1ccc(F)cc1,80% (inactive),97.1% (inactive),79.2% (inactive),5.57% (inactive),73.6%,79.2%,-7.03% (inactive),-7.09% (inactive)
COc1ccc(-c2noc(COc3ccc(C)c(C)c3)n2)cc1OC,110% (inactive),108% (inactive),94.1% (inactive),-2.45% (inactive),96.6%,94.1%,-7.3% (inactive),-1.64% (inactive)
CCCC(=O)Nc1c2c(nn1-c1ccc(OC)cc1)CS(=O)C2 (stereo not drawn),103% (inactive),109% (inactive),102% (inactive),9.39% (inactive),92.8%,102%,-2.73% (inactive),6.07% (inactive)
CCCC(OC(=O)CN1C(=O)COc2ccccc21)C(=O)NC1CCCC1 (stereo not drawn),63% (inactive),107% (inactive),91.7% (inactive),1.34% (inactive),90.3%,91.7%,-7.12% (inactive),3.09% (inactive)
O=C(NCc1ccco1)c1ccc2c(=O)n(CC3CCCO3)c(=S)[nH]c2c1 (stereo not drawn),94% (inactive),76% (inactive),94.4% (inactive),7.56% (inactive),86.9%,94.4%,-2.73% (inactive),-0.66% (inactive)
CCCCN1CN(S(=O)(=O)c2cccs2)c2nc3ccccc3nc21,97% (inactive),109% (inactive),83.7% (inactive),-5.09% (inactive),88.8%,83.7%,-10.1% (inactive),-4.18% (inactive)

SMILES,viability [1],viability [2],viability [3],differential viability (reversal) ([4]; H69AR cells + 2 uM doxorubicin),"viability [4, 7]","viability [4, 8]",inhibition [5],inhibition [6]
CCCNC(=O)NS(=O)(=O)c1ccc(Cl)cc1,124% (inactive),85% (inactive),97.5% (inactive),10.4% (inactive),87.1%,97.5%,-1.17% (inactive),0.83% (inactive)
CS(=O)(=O)N1CCCC(C(=O)N2CCOCC2)C1 (stereo not drawn),97% (inactive),108% (inactive),98.3% (inactive),4.13% (inactive),94.2%,98.3%,-2.6% (inactive),-1.15% (inactive)
CC(=O)NC(C)C(=O)OCc1ccc(Cl)cc1Cl (stereo not drawn),66% (inactive),99.5% (inactive),103% (inactive),7.35% (inactive),95.2%,103%,-4.79% (inactive),-1.27% (inactive)
COc1ccc(CNCC(=O)Nc2cc(C)nn2-c2nc(C)cc(C)n2)cc1OC,98% (inactive),51.1% (inactive),11.9% (active),-58.3% (inactive),70.1%,11.9%,-2.99% (inactive),1.15% (inactive)
CCN(C(=O)c1c(OC)cccc1OC)c1nnc(-c2cccnc2)s1,95% (inactive),87.7% (inactive),92.7% (inactive),1.89% (inactive),90.8%,92.7%,-5.81% (inactive),-7.82% (inactive)
Cc1ccc(CC2SC(=O)NC2=O)cc1Cl (stereo not drawn),107% (inactive),75.8% (inactive),92.7% (inactive),4.26% (inactive),88.4%,92.7%,3.42% (inactive),-2.26% (inactive)
O=C(Nc1cccc(NC(=O)c2ccco2)c1)c1ccc2c(c1)OCO2,106% (inactive),61% (inactive),82.4% (inactive),-4.39% (inactive),86.8%,82.4%,-1.18% (inactive),21.2% (inactive)
COC(=O)c1ccccc1NC(=O)C1CC=CCC1C(=O)O (stereo not drawn),117% (inactive),99.7% (inactive),84.8% (inactive),1.5% (inactive),83.3%,84.8%,-9.73% (inactive),-0.81% (inactive)
CCOc1ncccc1C(=O)Nc1ccc(Cl)cc1,92% (inactive),91.4% (inactive),79.8% (inactive),-3.41% (inactive),83.2%,79.8%,1.17% (inactive),0.49% (inactive)
CSc1nnc(-c2cnccn2)n1Cc1ccccc1,96% (inactive),92.5% (inactive),102% (inactive),6.43% (inactive),95.7%,102%,-2.88% (inactive),0.73% (inactive)
COc1cccc(NC(=O)N2CCCC2C(=O)Nc2ccc3c(c2)OCO3)c1 (stereo not drawn),106% (inactive),114% (inactive),96.3% (inactive),16.1% (inactive),80.2%,96.3%,-5.33% (inactive),-4.55% (inactive)
CCc1c(C)c2ccc(OCC(=O)OC)cc2oc1=O,109% (inactive),92.8% (inactive),94.4% (inactive),-2.49% (inactive),96.9%,94.4%,-1.49% (inactive),21.4% (inactive)
COC(=O)c1sc(N)c(C(=O)OC)c1COC(=O)C1CC(=O)N(Cc2ccco2)C1 (stereo not drawn),84% (inactive),103% (inactive),72.8% (inactive),-6.05% (inactive),78.9%,72.8%,-4.19% (inactive),-2.18% (inactive)
O=C(Nc1nc(-c2ccccc2)cs1)C1CCCO1 (stereo not drawn),91% (inactive),101% (inactive),94.2% (inactive),10.9% (inactive),83.3%,94.2%,-4.4% (inactive),-2.18% (inactive)
O=C(NCc1cccs1)C1CC(=O)N(C2CCCC2)C1 (stereo not drawn),87% (inactive),91.1% (inactive),94.4% (inactive),7.15% (inactive),87.3%,94.4%,2.6% (inactive),8.03% (inactive)
CCc1ccc2[nH]c(=O)c(C(c3nnnn3CC3CCCO3)N3CCN4CCCC4C3)cc2c1 (stereo not drawn),100% (inactive),109% (inactive),105% (inactive),14.1% (inactive),91.1%,105%,-3.2% (inactive),-2.55% (inactive)
CCOC(=O)c1nnc2ccnn2c1N,74% (inactive),87.9% (inactive),109% (inactive),1.61% (inactive),107%,109%,-4.79% (inactive),-2.91% (inactive)
O=C(O)C1C2C=CC(C3CC23)C1C(=O)NCCc1ccccc1 (stereo not drawn),101% (inactive),89.7% (inactive),98% (inactive),6.28% (inactive),91.7%,98%,-5.81% (inactive),-3.93% (inactive)
